PREPL inhibitor: PREPL enzyme inhibitors, primary screen, biochemical, fluorescence polarization. Prolyl endopeptidase-like (Homo sapiens), Q4J6C6. recombinant PREPL, fluorescence polarization activity-based probe. inhibition, % at 5.96 µM. hit rate 0.68% among 320,000; in the data active means inhibition above about 43%
Target sequence (Q4J6C6 whole entry, looked up): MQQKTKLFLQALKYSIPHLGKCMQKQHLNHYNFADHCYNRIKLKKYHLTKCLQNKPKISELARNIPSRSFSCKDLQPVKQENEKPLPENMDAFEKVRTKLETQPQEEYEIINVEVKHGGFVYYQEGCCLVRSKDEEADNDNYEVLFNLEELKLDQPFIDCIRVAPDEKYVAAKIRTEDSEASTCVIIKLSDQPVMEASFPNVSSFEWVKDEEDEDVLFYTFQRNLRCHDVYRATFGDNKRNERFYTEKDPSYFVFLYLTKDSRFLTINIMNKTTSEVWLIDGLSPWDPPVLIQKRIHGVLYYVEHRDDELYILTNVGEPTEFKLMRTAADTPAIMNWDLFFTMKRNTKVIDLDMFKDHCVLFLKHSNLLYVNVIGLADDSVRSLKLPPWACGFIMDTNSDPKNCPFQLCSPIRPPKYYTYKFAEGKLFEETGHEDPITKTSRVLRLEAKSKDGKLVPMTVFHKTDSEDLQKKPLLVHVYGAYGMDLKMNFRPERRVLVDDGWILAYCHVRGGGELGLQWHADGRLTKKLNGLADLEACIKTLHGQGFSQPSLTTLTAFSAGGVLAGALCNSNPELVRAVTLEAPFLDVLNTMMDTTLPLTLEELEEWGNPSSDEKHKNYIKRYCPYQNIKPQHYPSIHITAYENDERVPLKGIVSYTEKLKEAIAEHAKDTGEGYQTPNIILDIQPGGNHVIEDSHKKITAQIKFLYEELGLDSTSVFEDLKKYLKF
NR3A LBD binder: binders of NR3A ligand-binding domain, primary screen, biophysical, differential scanning fluorimetry, uHTS. Glutamate receptor ionotropic, NMDA 3A (GRIN3A) ligand-binding domain. NR3A LBD differential scanning fluorimetry, Tm shift; 0% = protein alone, 100% = glycine-bound protein. Tm shift relative to glycine control, % at 25 µM. hit rate 2.5% among 340,000. AID 1259313, 2017;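 active means melting temperature shift of at least 10% of the positive control shift, at one fixed dose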
T cruzi inh: inhibitors of intracellular T. cruzi growth, primary screen, luminescence, NIH3T3 host cells | T. cruzi beta-gal in NIH3T3, 90 h | inhibition, % (concentration not given with the values) | hit rate 1.4% among 300,000 | AID 1885, 2009;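 active means mean inhibition across valid replicates above about 55%, limit read from the data; inconclusive means mean below that limit but half or more replicates reach it; inactive means mean below it, under half of replicates reach it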;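 further: signal also drops with host cell toxicity which is not excluded here; higher percent means less beta-gal luminescence so fewer parasites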
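assay system = mouse NIH/3T3 fibroblasts infected with β-gal-expressing T. cruzi Tulahuen C4 | input = 5,000 NIH/3T3 host cells per well | buffer or medium = DMEM plus 2% FBS | timing = 3 h host attachment, then at least 90 h co-culture | measured by = GalScreen luminescence, 60 min | evaluation = luminescence reflecting intracellular parasite burden, expressed as percent inhibition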
CHOP inh: inhibitors of CHOP promoter induction, primary screen, cell-based, unfolded protein response, luciferase reporter; inhibition, % at 10 µM; CHO-K1 CHOP-promoter luciferase, tunicamycin-induced, 15-18 h; hit rate 3.8% among 220,000; AID 2732, 2010;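 active means compounds that reduced the stress-induced luciferase reporter signal by more than about 70% of percent inhibition, limit read from the data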
Beta cell apopt: inhibitors of cytokine-induced beta cell apoptosis, primary screen, luminescence. INS-1E cytokine-induced death, ATP luminescence, 48 h; percent of positive-control rescue, neutral wells zero. protection from apoptosis, % (no concentration beside the values). hit rate 0.8% among 300,000;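 active means Every replicate reaches about 75%, or at least half do and their mean reaches it too, limit read from the data; inconclusive means At least half of replicates reach the limit but their mean does not; inactive means Under half of replicates reach the limit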;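 further: higher means more ATP so stronger rescue from cytokine killing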
CSC inhib: cancer stem cell viability inhibitors, primary screen, luminescence. inhibition, % at 7.5 µM. hit rate 1.1% among 300,000. cancer stem cell-like cells viability. AID 2717, 2010; in the data active means inhibition above about 75%; inconclusive means no clear call, values can overlap the other calls; tested in HMLE shEcad cells
Of the large screens only hits and unclear results are named; the others gave an inactive call. A selection: hits, their analogues and other compounds. The true share with any hit is near 6.7%.

COc1c(Cl)cc(Cl)cc1C(=O)Nc1ccc(CN2CCOCC2)cc1	none (no result: PREPL inhibitor, CHOP inh, Beta cell apopt, CSC inhib)
CCCSc1nsc(NC(=O)CC)n1	none (no result: Beta cell apopt)
COc1cccc(CC2(CO)CCCN(C/C=C/c3ccccc3OC)C2)c1 (centres undefined)	T cruzi inh 62.5
Cc1ccc(/C=C2\SC(=S)N(CCC(=O)NNC(=O)c3ccc(O)cc3)C2=O)cc1	NR3A LBD binder 23 (no result: CHOP inh)
CCN(CC)c1ccc(N=Cc2cc(Br)ccc2O)cc1	T cruzi inh 61.1
CCOc1ccc(NC(=O)Nc2cc(C(=O)O)ccc2N2CC3CC(C2)c2cccc(=O)n2C3)cc1 (centres undefined)	NR3A LBD binder 11 (no result: CHOP inh)
Cc1ccc(F)cc1CNC(=O)C1CCC(=O)N(CCCN2CCCC2=O)C1 (centres undefined)	NR3A LBD binder 13 (no result: CHOP inh, Beta cell apopt)
COc1ccc(-c2csc(NC(CO)c3nc4ccccc4n3Cc3ccc(C)cc3)n2)cc1 (centres undefined)	none (no result: CHOP inh)
COc1cc(S(=O)(=O)N2CC(=O)Nc3ccccc32)ccc1NC(C)=O	none (no result: CHOP inh)
Cc1ccc(SC[C@H](C)CN2CC[C@H](C(C)(C)C)CCC2=O)cc1	CSC inhib 76 (no result: CHOP inh)
COC(=O)c1ccc(N2C(=O)CC(SCCN)C2=O)cc1 (centres undefined)	NR3A LBD binder 12.4
CCOC(=O)c1cc2sccc2n1CC(=O)N1c2ccccc2CC1C (centres undefined)	NR3A LBD binder 12
COC(=O)c1cccc(NC(=O)/C=C/c2ccc([N+](=O)[O-])cc2)c1	none
COc1ccc(CN2CCNC(=O)C2CC(=O)N(C)C2CCOCC2)c(F)c1 (centres undefined)	none (no result: CHOP inh)
CCOc1ccc(-n2c(SCc3ccc(C#N)cc3)nnc2-c2cccnc2)cc1	none
Cc1cccc(NC(=S)N(Cc2cccc(Br)c2)CC2CCC(C(=O)O)CC2)c1 (centres undefined)	none
O=C(Nc1ccnn1C1CCN(Cc2cccc(OCCO)c2)CC1)c1cccc(F)c1	none (no result: CHOP inh)
O=c1[nH]c(C2CCN(S(=O)(=O)c3ccc(S(=O)(=O)NC4CC4)cc3)CC2)nc2c1nnn2Cc1ccccc1	none (no result: CHOP inh)
O=C(CSCc1ccc(Cl)cc1)NCc1ccccn1	none
CCCOc1ccc(CSc2nc3ccccc3[nH]2)cc1	CHOP inh 75.9, Beta cell apopt 112.3
O=C(Nc1ccc(Cl)c(Cl)c1)c1ccc(Cl)c(Cl)c1	NR3A LBD binder 42.0
O=C(N/N=C/c1ccc(O)cc1O)c1ccc(CN2C(=O)c3cccc4cccc2c34)cc1	NR3A LBD binder 20, Beta cell apopt 93
NC(=O)c1ncn([C@@H]2O[C@H](CNCc3cccc(OC4CCCC4)c3)[C@@H](O)[C@H]2O)n1	NR3A LBD binder 17 (no result: PREPL inhibitor, T cruzi inh, CHOP inh, Beta cell apopt, CSC inhib)
CCOc1cc(NC(=S)NCCCN2CCOCC2)c(OCC)cc1NC(=O)C1CCCCC1	none
CN1/C(=C\C(=O)COC(=O)c2ccco2)C(C)(C)c2ccccc21	none
Oc1ccccc1CNc1ccc(OC(F)(F)F)cc1	none
O=c1oc(C2(O)CCCCC2)cc2ccc(-c3ccc4[nH]ccc4c3)cc12	NR3A LBD binder 10.9 (no result: T cruzi inh, CHOP inh, CSC inhib)
O=C(O)c1cccc(N2C(=O)/C(=C/c3ccc(SCc4ccc(Cl)cc4)o3)SC2=S)c1	NR3A LBD binder 14.8, CHOP inh 75.2 (no result: PREPL inhibitor, T cruzi inh, Beta cell apopt, CSC inhib)
O=C(Nc1cccnc1)C1CC(=O)N(c2ccc(F)cc2)C1 (centres undefined)	none (no result: CHOP inh)
NC(=S)N/N=C/c1ncc(C(F)(F)F)cc1Cl	CSC inhib 90.7
O=C(COc1ccc(Br)cc1)Nc1ccccc1N1CCCC1	CHOP inh 70
O=C(N/N=C/c1cc([N+](=O)[O-])ccc1O)c1cc(-c2ccccc2)nc2ccccc12	NR3A LBD binder 21, Beta cell apopt 117
CC(NC(=O)Cn1ncc(Cl)c(Cl)c1=O)C12CC3CC(CC(C3)C1)C2 (centres undefined)	CHOP inh 109, CSC inhib 116
CCOC(=O)C1CCN(C(=O)c2ccc3nc(-c4ccc(OC)cc4)c(-c4ccc(OC)cc4)nc3c2)CC1	none (no result: CHOP inh)
Cc1ccc(S(=O)(=O)N2CC(C)N(C(=O)N3CCOCC3)C2C)cc1 (centres undefined)	none (no result: CHOP inh, Beta cell apopt)
Cc1nc(SCC(=O)Nc2nc3ccccc3s2)c(C#N)c(C)c1C	CHOP inh 102
COc1ccc(NC(=O)CN(C)C(=O)CNC(=O)c2sc3ccccc3c2Cl)cc1	none (no result: T cruzi inh, CHOP inh, CSC inhib)
COc1cccc(-c2cc(C(=O)N3CCCc4ccccc43)no2)c1	CHOP inh 73
Cc1cc(C)n2nc(C(=O)Nc3cccc(S(=O)(=O)N(C)c4ccccc4)c3)nc2n1	none
NC(=S)N/N=C1\CCOc2ccc(Cl)cc21	none
CC(=O)Nc1ccc(S(=O)(=O)N2CCC(C(=O)N[C@@H](C)C(=O)NC3CCCC3)CC2)cc1	none (no result: CHOP inh)
COc1cccc(-c2c(C(=O)N/N=C(\C)c3ccc(Cl)s3)nnn2-c2nonc2N)c1	NR3A LBD binder 10.6 (no result: CHOP inh)
COc1ccc(OCC(=O)Nc2cc3oc4ccccc4c3cc2OC)cc1	none
O=C(Nc1ccccn1)C1CCCN1S(=O)(=O)c1ccc(Cl)cc1 (centres undefined)	none (no result: CHOP inh)
O=C1N(c2ccccc2)C[C@@H]2C[C@@H](c3cc4ccccc4o3)N3CCC[C@@]123	T cruzi inh 55.6, CHOP inh 103.3 (no result: PREPL inhibitor, Beta cell apopt, CSC inhib)
CC1(NC(=O)Nc2cccc3ccccc23)CCS(=O)(=O)C1 (centres undefined)	none (no result: CHOP inh)
O=C1CN(C(=O)COc2ccc(Br)cc2)c2ccccc2N1	none
COc1cc(/C=C(\C(=O)O)c2ccc(S(=O)(=O)N3CCCC3)s2)ccc1OCCC(C)C	none (no result: PREPL inhibitor, T cruzi inh, CHOP inh, Beta cell apopt, CSC inhib)
COc1cccc(Nc2nc(-c3ccccc3)nc3ccccc23)c1	NR3A LBD binder 37, CSC inhib 92 (no result: CHOP inh)
Cc1ccccc1C(=O)OC1CCN(C)CC1	T cruzi inh 59.2 (no result: CHOP inh)
Cc1ccc(NS(=O)(=O)c2ccc(C(=O)NCc3ccccn3)cc2)cc1	NR3A LBD binder 14.0 (no result: CHOP inh)
O=C(OCCOCCN=C1NS(=O)(=O)c2ccccc21)C1CC(=O)N(c2ccccc2)C1 (centres undefined)	none
CCc1cc(SC#N)cc(C)c1NC(=O)CCl	Beta cell apopt 99.4
COCC(=O)OC1CCn2c1nc1c2C(=O)C(C)=C(NC(C)=O)C1=O (centres undefined)	none (no result: PREPL inhibitor, T cruzi inh, CHOP inh, Beta cell apopt, CSC inhib)
CCN(CC)C1=C(Cl)C(=O)C(Cl)C12OCCO2 (centres undefined)	none (no result: Beta cell apopt)
Cc1cnc(NC(=O)c2sc3ccccc3c2Cl)s1	NR3A LBD binder 20
Cc1ccc(CN2CCCN(C)CC2)c(C)c1	none (no result: CHOP inh)
COc1ccc(O)c(/C=N/Nc2nc3ccccc3[nH]2)c1	none (no result: Beta cell apopt)
CCCSc1nc(N)nc2c1ncn2C1OC(CO)C(O)C1O (centres undefined)	none (no result: PREPL inhibitor, T cruzi inh, CHOP inh, Beta cell apopt, CSC inhib)
CCOc1ccccc1C=NNc1ccc([N+](=O)[O-])cn1	none (no result: PREPL inhibitor, T cruzi inh, CHOP inh, Beta cell apopt, CSC inhib)
Cc1ccc2nc(-c3ccc(NS(=O)(=O)c4ccccc4)cc3)sc2c1	NR3A LBD binder 28

Compound activity (PubChem)
